Published values from different studies.
Each line is one published result; the experiments were not run side by side.
Target: Serine/threonine-protein kinase TBK1 (TBK1, Homo sapiens, UniProt Q9UHD2)
One construct used (Q9UHD2 1-729): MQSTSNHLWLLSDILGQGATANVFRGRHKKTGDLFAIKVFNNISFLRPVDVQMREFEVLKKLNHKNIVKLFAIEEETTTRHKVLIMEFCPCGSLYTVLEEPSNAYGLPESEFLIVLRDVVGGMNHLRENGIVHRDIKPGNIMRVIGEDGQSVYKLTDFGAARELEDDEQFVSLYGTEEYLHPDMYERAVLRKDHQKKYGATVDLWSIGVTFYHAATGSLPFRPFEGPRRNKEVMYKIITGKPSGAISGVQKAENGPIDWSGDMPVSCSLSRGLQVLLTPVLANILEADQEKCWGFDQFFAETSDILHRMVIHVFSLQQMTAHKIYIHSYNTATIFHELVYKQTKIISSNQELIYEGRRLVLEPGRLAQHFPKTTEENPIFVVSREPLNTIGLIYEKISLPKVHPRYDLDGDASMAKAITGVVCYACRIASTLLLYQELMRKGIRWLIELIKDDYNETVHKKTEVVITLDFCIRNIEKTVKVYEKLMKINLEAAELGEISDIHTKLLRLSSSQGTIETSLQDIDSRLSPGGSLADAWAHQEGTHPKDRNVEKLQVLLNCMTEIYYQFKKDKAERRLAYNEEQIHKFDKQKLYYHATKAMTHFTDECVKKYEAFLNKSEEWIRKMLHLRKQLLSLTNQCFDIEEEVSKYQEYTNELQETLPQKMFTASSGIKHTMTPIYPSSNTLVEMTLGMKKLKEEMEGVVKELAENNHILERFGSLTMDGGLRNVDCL

SMILES	test	setting	remaining binding [%]
c1cncc(-c2cccc(Nc3nccc(NC4CCCCC4)n3)c2)c1	binding, competition with immobilised ligand	10 µM	62
C[C@@H]1CCN(c2nccc(-c3cnn4ncccc34)n2)C1	binding	1 µM	63
CS(=O)(=O)NCC[C@H](NC(=O)c1cncc2c1cnn2-c1ccc(F)cc1)c1ccnc(S(C)(=O)=O)c1	cell-free assay, competition with immobilised ligand	1 µM	94
O=C(NCCCN1CCOCC1)c1ccc(Nc2nccc(-c3cc4ccccc4s3)n2)cc1	binding, competition with immobilised ligand	1 µM	70
CC(=O)N1CCC(c2ccc(C(=O)NC(=N)N)cc2C(F)(F)F)CC1	cell-free assay, competition with immobilised ligand	1 µM	100
Cc1cnn2ncc(-c3ccnc(N(C)C)n3)c2c1	binding	1 µM	82
O=c1nc(-c2ccccn2)sc2ccccc12	binding, competition with immobilised ligand	1 µM	91
CN(C)c1nccc(-c2cnn3ncccc23)n1	binding	1 µM	82
COc1ncc2cc3ccccc3nc2c1C#N	cell-free assay, competition with immobilised ligand	5 µM	98
CN(c1nccc(-c2cnn3ncccc23)n1)C1CC1	binding	1 µM	100
O=C(O)[C@@H]1[C@@H](Cn2nnc3ccccc3c2=O)CC[C@H]1C(=O)c1ccc(OCCC2CCOCC2)cc1	cell-free assay, competition with immobilised ligand	1 µM	100
C[C@@H](c1ccc(-n2cnc3c(N)ncnc32)cc1)N1CCc2nn(C)c(Cc3ccccc3)c2C1=O	binding, competition with immobilised ligand	0.1 µM	98
COc1ccnn2ncc(-c3ccnc(N(C)C)n3)c12	binding	1 µM	68
FC(F)(F)Oc1cccc(-c2cnc3ccc(-c4ccncc4)nn23)c1	binding, competition with immobilised ligand	5 µM	54
CNC(=O)[C@@H]1CC[C@@H](n2c(-c3ccc4cnccc4c3)nc3ccc(C(=O)NCc4cccc(C(N)=O)c4)cc32)C1	binding, competition with immobilised ligand	1 µM	95
O=C(Nc1c[nH]nc1C(=O)NC1CCNCC1)c1cc(F)cc(F)c1	binding, competition with immobilised ligand	1 µM	100
CC1=C(C#N)C(c2ccc3c(c2)c(NC(=O)c2ccccc2C)nn3C)C(C#N)=C(C)N1	cell-free assay, competition with immobilised ligand	1 µM	69
O=C(c1ccc(Nc2ncc(Cl)c(-c3ccc(Cl)s3)n2)cc1)N1CCC(N2CCCC2)CC1	binding, competition with immobilised ligand	1 µM	0
N[C@@H]1CCN(c2nccc(-c3cnn4ncccc34)n2)C1	binding	1 µM	97
COc1cccc(CNC(=O)c2nc3scc(COCc4ccc(C(=O)O)cc4)c3c(=O)[nH]2)c1	cell-free assay, competition with immobilised ligand	1 µM	94
O=C(c1ccc(Nc2nccc(-c3cc4ccccc4s3)n2)cc1)N1CCC(N2CCCC2)CC1	binding, competition with immobilised ligand	1 µM	27
